# Active and inactive are the calls of the source. The rule behind the calls is not given here.
# Key:
# Cavia porcellus = species on record: Cavia porcellus; test: Selectivity ratio of Ki for sigma 1 receptor in guinea pig brain membranes to Ki for sigma 2 receptor in guinea pig brain membranes; format: cell membranes
# [1] = molecular target: Sigma non-opioid intracellular receptor 1 (Cavia porcellus, UniProt Q60492); test: Displacement of [3H]-(+)-pentazocine from sigma 1 receptor in guinea pig brain membranes after 150 mins; format: cell membranes, Membrane
# Chain of Sigma non-opioid intracellular receptor 1 (Q60492 whole entry): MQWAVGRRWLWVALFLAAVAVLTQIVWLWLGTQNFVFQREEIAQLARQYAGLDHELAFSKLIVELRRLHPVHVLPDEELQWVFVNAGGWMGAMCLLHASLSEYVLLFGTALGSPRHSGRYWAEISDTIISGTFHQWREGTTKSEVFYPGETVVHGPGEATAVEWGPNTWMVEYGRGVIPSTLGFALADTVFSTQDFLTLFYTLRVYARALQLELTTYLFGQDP
# [2] = Displacement of [3H]DTG from sigma 2 receptor in guinea pig brain membranes after 120 mins; format: cell membranes, Cavia porcellus, Membrane
# LNCaP = test: Antiproliferative activity against human LNCAP cells at 100 uM after 48 hrs; format: functional, cell-based
# How it was run: (§1)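 LNCaP (hormone-sensitive) and PC3 (hormone-refractory) prostate tumour cells exposed to 100 μM compound for 48 h; antiproliferative effect measured. Haloperidol and haloperidol metabolite II run as references.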
# [3] = Agonist activity at sigma 2 receptor in guinea pig longitudinal muscle/myenteric plexus assessed as inhibition of electrically-induced contraction; format: functional; conditions: Cavia porcellus
# How it was run: (§2)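 Guinea pig ileum preparation with sigma-1 receptors desensitized. Electrically evoked contractions recorded in an isolated organ bath; a dose-response curve was built from the inhibition of the evoked contractions.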
# [4] = molecular target: D(1A) dopamine receptor (Rattus norvegicus) (UniProt P18901); test: Binding affinity to dopamine D1 receptor in rat striatum; format: tissue-based
# Chain of D(1A) dopamine receptor (Rattus norvegicus) (P18901 whole entry): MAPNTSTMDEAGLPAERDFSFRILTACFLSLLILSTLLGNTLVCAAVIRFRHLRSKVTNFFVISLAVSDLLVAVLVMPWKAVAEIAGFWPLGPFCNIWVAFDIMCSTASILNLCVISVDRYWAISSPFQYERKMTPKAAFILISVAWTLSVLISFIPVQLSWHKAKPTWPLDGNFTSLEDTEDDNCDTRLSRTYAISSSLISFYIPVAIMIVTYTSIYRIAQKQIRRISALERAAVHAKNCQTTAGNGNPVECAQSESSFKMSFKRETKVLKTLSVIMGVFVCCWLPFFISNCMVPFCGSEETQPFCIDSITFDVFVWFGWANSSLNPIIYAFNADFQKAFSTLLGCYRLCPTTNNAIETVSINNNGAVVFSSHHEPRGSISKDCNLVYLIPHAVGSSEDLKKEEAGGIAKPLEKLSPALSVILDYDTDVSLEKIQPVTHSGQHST
# [5] = molecular target: 5-hydroxytryptamine receptor 2A (Rattus norvegicus) (UniProt P14842); test: Binding affinity to 5-HT2A receptor in rat cortex; format: tissue-based
# Chain of 5-hydroxytryptamine receptor 2A (Rattus norvegicus) (P14842 whole entry): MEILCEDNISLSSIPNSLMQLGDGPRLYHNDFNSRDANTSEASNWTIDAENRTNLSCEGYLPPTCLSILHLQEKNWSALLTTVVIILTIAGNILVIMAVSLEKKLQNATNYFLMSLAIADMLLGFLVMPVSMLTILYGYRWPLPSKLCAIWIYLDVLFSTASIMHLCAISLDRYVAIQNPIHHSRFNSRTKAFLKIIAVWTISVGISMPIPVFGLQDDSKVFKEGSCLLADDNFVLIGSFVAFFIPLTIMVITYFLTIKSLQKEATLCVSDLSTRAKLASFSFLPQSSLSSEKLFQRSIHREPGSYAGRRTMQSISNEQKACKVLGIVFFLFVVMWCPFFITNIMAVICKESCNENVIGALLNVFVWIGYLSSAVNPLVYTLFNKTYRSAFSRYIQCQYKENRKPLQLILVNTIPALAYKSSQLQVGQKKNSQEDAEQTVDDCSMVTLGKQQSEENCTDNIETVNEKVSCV
# [6] = molecular target: D(3) dopamine receptor (Rattus norvegicus) (UniProt P19020); test: Binding affinity to dopamine D3 receptor in rat olfactory tubercle; format: tissue-based
# Chain of D(3) dopamine receptor (Rattus norvegicus) (P19020 whole entry): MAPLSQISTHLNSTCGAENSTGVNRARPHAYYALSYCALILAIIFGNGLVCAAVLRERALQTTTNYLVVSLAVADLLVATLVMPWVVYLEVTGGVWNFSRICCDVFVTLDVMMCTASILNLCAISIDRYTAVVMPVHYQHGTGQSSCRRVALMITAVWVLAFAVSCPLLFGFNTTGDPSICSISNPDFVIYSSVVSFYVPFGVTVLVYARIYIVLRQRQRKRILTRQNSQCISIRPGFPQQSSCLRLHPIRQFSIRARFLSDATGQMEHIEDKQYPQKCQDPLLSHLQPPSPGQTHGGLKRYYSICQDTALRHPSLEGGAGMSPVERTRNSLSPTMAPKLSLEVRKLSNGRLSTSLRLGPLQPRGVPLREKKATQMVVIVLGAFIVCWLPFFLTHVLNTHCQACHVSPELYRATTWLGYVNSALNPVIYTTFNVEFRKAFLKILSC
# PC-3 = test: Antiproliferative activity against human PC3 cells at 100 uM after 48 hrs; format: functional, cell-based; how it was run: as §1
# [7] = molecular target: D(2) dopamine receptor (Rattus norvegicus) (UniProt P61169); test: Binding affinity to dopamine D2 receptor in rat striatum; format: tissue-based
# Chain of D(2) dopamine receptor (Rattus norvegicus) (P61169 whole entry): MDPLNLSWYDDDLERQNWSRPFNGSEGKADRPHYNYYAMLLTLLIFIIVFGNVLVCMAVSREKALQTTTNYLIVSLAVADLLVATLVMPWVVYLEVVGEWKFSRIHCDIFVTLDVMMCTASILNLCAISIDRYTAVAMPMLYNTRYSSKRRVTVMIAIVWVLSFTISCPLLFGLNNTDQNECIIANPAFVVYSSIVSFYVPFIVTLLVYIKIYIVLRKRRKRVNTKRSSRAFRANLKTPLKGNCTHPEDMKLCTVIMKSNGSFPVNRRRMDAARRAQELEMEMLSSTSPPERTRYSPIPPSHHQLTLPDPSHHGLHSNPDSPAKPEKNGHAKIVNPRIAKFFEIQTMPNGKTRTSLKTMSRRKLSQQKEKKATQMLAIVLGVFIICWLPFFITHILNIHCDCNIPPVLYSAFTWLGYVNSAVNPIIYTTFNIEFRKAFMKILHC
# [8] = Partial agonist activity at sigma 2 receptor in guinea pig longitudinal muscle/myenteric plexus assessed as inhibition of electrically-induced contraction; format: functional, Cavia porcellus; how it was run: as §2
# [9] = Binding affinity to dopamine D4.2 receptor
# [10] = molecular target: Mu-type opioid receptor (Rattus norvegicus) (UniProt P33535); test: Displacement of [3H]naloxone from mu opioid receptor in rat brain membranes; format: cell membranes
# Chain of Mu-type opioid receptor (Rattus norvegicus) (P33535 whole entry): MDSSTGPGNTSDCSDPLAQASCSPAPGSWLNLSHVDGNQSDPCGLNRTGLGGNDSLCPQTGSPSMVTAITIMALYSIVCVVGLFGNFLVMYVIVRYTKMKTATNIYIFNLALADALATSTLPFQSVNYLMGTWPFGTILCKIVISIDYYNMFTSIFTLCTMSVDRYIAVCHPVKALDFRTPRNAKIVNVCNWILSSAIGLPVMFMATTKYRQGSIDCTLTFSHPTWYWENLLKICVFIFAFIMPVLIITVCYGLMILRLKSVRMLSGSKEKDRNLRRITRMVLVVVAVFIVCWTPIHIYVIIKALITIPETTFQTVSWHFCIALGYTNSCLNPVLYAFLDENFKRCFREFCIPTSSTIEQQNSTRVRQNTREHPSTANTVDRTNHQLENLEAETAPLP
# [11] = molecular target: Adrenergic receptor alpha-1 (Rattus norvegicus) (UniProt P15823+P23944+P43140); test: Binding affinity to adrenergic alpha1 receptor in rat cortex
# [12] = molecular target: Sigma non-opioid intracellular receptor 1 (Cavia porcellus) (UniProt Q60492); test: Displacement of [3H]-(+)-pentazocine from sigma 1 receptor in guinea pig brain membranes after 150 mins in presence of 1 mM to 250 uM of phenytoin; format: cell membranes; conditions: Membrane
# Chain of Sigma non-opioid intracellular receptor 1 (Cavia porcellus) (Q60492 whole entry): as the sequence (Q60492 whole entry) above
# How it was run: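 Guinea pig brain [3H](+)-pentazocine competition binding run without phenytoin and with 250 μM or 1 mM phenytoin. Ki ratios (control/with phenytoin) computed. Hill analysis of competition curves. Cocaine served as the putative σ1 agonist control.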
# Rattus norvegicus [13] = test: Potentiation of (-)-U50488H-induced antinociceptive activity in Sprague-Dawley rat assessed as mean AUC of thermal-stimulus induced tail flick latency for 60 mins at 1 mg/kg, sc treated 45 mins before (-)-U50488H challenge; format: functional; conditions: route subcutaneous
# How it was run: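 Rats were pretreated sc with test compound at 1 mg/kg 45 min before the κ agonist (−)-U50,488H at 5 mg/kg sc. Thermal-stimulus tail flick latency was taken as percent change from basal over 60 min and summarised as MAUC after the last injection. Groups were compared with saline- and U50,488H-only groups, n = 8–10, mean ± SD, p < 0.05.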
# Rattus norvegicus [14] = test: Antinociceptive activity in Sprague-Dawley rat assessed as mean AUC of thermal-stimulus induced tail flick latency for 60 mins at 1 mg/kg, sc; format: functional, organism-based; parameters: dose 1 mg/kg
# How it was run: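 Rats given test compound 1 mg/kg sc alone. Tail flick latency to thermal stimulation, expressed as percent change from basal, tracked over a 60 min window. Summarised as mean area under the curve (MAUC) after the last injection. Compared against saline-treated rats, n = 8–10 per group, mean ± SD, significance at p < 0.05.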
Compound,Ratio Ki (Cavia porcellus),Ki [1],Ki [2],further results
COC(=O)[C@]1(c2ccccc2)C[C@@H]1CN1C2C=C(c3ccc(Cl)cc3)CC1CC2 (mixture of isomers),2.4,0.397 µM,0.943 µM,–
COC(=O)[C@@]1(c2ccccc2)C[C@H]1CN1CCC(O)(c2ccc(Cl)cc2)CC1,–,0.00561 µM,0.0234 µM,–
COC(=O)[C@@]1(c2ccccc2)C[C@H]1CN1C2C=C(c3ccc(Cl)cc3)CC1CC2 (mixture of isomers),2.8,0.198 µM,0.565 µM,–
COC(=O)[C@]1(c2ccccc2)C[C@@H]1CN1CCC(O)(c2ccccc2)CC1,5.6,0.00502 µM,0.0282 µM,–
O=C(CCCc1ccccc1)OC(CCCN1CCC(O)(c2ccc(Cl)cc2)CC1)c1ccc(F)cc1 (racemic),0.18,0.0054 µM,0.00098 µM,–
COC(=O)[C@]1(c2ccccc2)C[C@@H]1CN1[C@@H]2CC[C@H]1C[C@@](O)(c1ccc(Cl)cc1)C2,1.3,0.044 µM,0.0583 µM,–
Cc1ccccc1NC(=N)Nc1ccccc1C [DITOLYLGUANIDINE],–,–,0.023 µM,–
COC(=O)[C@@]1(c2ccccc2)C[C@H]1CN1[C@@H]2CC[C@H]1C[C@@](O)(c1ccc(Cl)cc1)C2,0.05,0.52 µM,0.0252 µM,Activity (LNCaP): Active; EC50 [3]: 2.3 µM; Activity [4]: Active; Activity [5]: Active; Activity [6]: Active; Activity (PC-3): Active; Activity [7]: Active; Alpha max [8]: 0.4; Activity [9]: Active; Activity [10]: Active; Activity [11]: Active
COC(=O)[C@]1(c2ccccc2)C[C@@H]1CN1CCC(O)(c2ccc(Cl)cc2)CC1,–,0.00395 µM,0.0219 µM,inhibition [12]: Active
O=C(CCCN1CCC(O)(c2ccc(Cl)cc2)CC1)c1ccc(F)cc1 [HALOPERIDOL],–,–,0.016 µM,–
COC(=O)[C@@]1(c2ccccc2)C[C@H]1CN1CCC(O)(c2ccccc2)CC1,81.4,0.00701 µM,0.571 µM,Activity [4]: Active; Activity [5]: Active; Activity (Rattus norvegicus [13]): 118.2%; Activity [6]: Active; Activity [7]: Active; Activity (Rattus norvegicus [14]): inactive; inhibition [12]: Active; Activity [9]: Active; Activity [10]: Active; Activity [11]: Active
COC(=O)[C@H]1[C@@H](OC(=O)c2ccccc2)C[C@@H]2CC[C@H]1N2C,–,–,–,inhibition [12]: inactive

# — ChEMBL document CHEMBL1772975, “Novel potent and selective σ ligands: evaluation of their agonist and antagonist properties” (J Med Chem, 2011)
